For experiment [1], the target named is T1, Macrophage migration inhibitory factor (Homo sapiens, UniProt P14174).
T1 sequence (P14174 whole entry): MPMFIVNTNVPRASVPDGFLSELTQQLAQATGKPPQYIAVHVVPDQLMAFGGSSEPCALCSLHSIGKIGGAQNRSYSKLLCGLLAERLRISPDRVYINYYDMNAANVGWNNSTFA
Nature of the experiment: Inhibition of MIF tautomerase activity by spectrophotometric assay.

The test system of experiment [2] is Mus musculus. Briefly: Survival of CLP-induced BALB/c mouse at 4 mg/kg, ip after 3 days. As to conditions: 72 h, route intraperitoneal. It counts as functional. The procedure, abridged:
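Male Balb/C mice (~8 weeks) given cecal ligation with a single 22G puncture under ketamine/xylazine anaesthesia. Subcutaneous antibiotic and saline resuscitation were given right after surgery. Dosing was 4 mg/kg intraperitoneally in 20% DMSO/80% saline, started 24 h post-CLP and repeated twice daily on days 2 and 3. The vehicle group was handled the same way. Survival was scored with n=13 per group.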

The species named for experiment [3] is Mus musculus. Nature of the experiment: Inhibition of LPS-induced TNFalpha release in […] macrophages after 16 hrs. It counts as functional. Summed up: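 […] macrophages (10⁵ cells) given compound at 0.01–100 μM 30 min before LPS stimulation; 16 h incubation, then TNF measured in culture supernatants by ELISA. Mean ± S.D, n=3.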

As usually defined, the IC50 is the midpoint of a concentration-inhibition curve. The low end stands for higher potency, the high end for lower potency.

SMILES strings stand for the structures.

In experiment [1], `COc1ccc(N/N=C/c2ccc(O)cc2)cc1` displayed an IC50 of 0.48 µM. In experiment [1], `N/N=C/c1ccc(O)cc1` displayed an IC50 of over 500 µM. On the same count and under the same terms, for `COc1ccc(COC(=O)N/N=C/c2ccc(O)cc2)cc1` the value was 8 µM; for `CC(C)(C)OC(=O)N/N=C/c1ccc(O)cc1`, 5.5 µM. With `COc1ccc(N/N=C/c2ccc(O)c(F)c2)cc1`, the IC50 in experiment [1] was 0.13 µM. Moreover, the survival at 4 mg/kg with Mus musculus [2] is 65%. For the same compound, in the experiment listed under Mus musculus [3], the Activity result was “Dose-dependent effect”. With `CN(/N=C/c1ccc(O)cc1)c1ccccc1`, inhibition in experiment [1] was half-maximal at 300 µM (IC50). Regarding `CCOC(=O)N/N=C/c1ccc(O)cc1`, the IC50 in experiment [1] stood at 43 µM. Still for that read-out and setting: the result for `Oc1ccc(/C=N/Nc2ccccc2)cc1` reads 2.6 µM; that for `COc1ccc(N/N=C/c2ccc(O)c(Br)c2)cc1`, 0.33 µM; that for `CN/N=C/c1ccc(O)cc1`, 43 µM.

For the compound `COC(=O)N/N=C/c1ccc(O)cc1`, in experiment [1], the midpoint of inhibition, the IC50, lay at 55 µM.

In experiment [1], `O=C(N/N=C/c1ccc(O)cc1)OCc1ccccc1` returned an IC50 of 10 µM.

On to `COc1ccc(N/N=C/c2ccc(O)c(Cl)c2)cc1`, for which half-maximal inhibition in experiment [1] (IC50) required 0.22 µM.

The values above are taken from ChEMBL document CHEMBL1144476, “Phenolic hydrazones are potent inhibitors of macrophage migration inhibitory factor proinflammatory activity and survival improving agents in sepsis” (J Med Chem, 2007).
